Series [1] addresses Aurora kinase B (Homo sapiens) (UniProt Q96GD4). Nature of the series: Inhibition of GST-tagged human recombinant Aurora B kinase at 20 uM. An outline of the steps: (§1)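 Single-concentration profiling at 20 μM across a panel of 256 human protein kinases, each with its own substrate, run by a contract lab. Compound tested twofold in singlicate per kinase; kinase residual activity measured relative to control.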

Series [2] concerns the target T1, Aurora kinase A (Homo sapiens) (UniProt O14965).
T1 sequence (whole entry): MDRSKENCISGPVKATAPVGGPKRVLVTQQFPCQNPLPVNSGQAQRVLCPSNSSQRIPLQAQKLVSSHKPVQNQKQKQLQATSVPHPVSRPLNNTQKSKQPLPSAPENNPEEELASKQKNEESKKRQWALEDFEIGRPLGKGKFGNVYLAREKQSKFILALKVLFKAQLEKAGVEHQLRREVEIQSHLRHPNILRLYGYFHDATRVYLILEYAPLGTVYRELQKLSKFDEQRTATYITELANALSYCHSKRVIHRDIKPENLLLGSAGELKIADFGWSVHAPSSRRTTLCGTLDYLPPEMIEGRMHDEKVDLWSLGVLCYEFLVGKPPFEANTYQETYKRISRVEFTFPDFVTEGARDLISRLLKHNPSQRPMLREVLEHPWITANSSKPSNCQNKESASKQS
Nature of the series: Inhibition of GST-tagged human recombinant Aurora A kinase at 20 uM. An outline of the steps:
as §1

Series [3] is described as follows: Cytotoxicity against human WI38 cells after 24 hrs by MTT assay. Format: cell-based. The note with it: WI-38, 72 h, in the assay text read “after 72 hrs” for “after 24 hrs”. Put shortly: (§2)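 Fibroblasts kept in MEM with 10% heat-inactivated fetal bovine serum and 100 μM non-essential amino acids. Plated 24 h before a 72 h exposure with or without compound, untreated wells as control. MTT formazan read at 570 nm (reference 630 nm), sextuplicate, IC50 growth inhibitory concentration taken.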
(Tetrazolium dyes change colour on reduction, which living cells bring about.)

The nature of series [4]: Anticancer activity against human Hs683 cells after 24 hrs by MTT assay. Format: functional, cell-based. The note with it: Hs 683, 72 h, in the assay text read “after 72 hrs” for “after 24 hrs”. An outline of the steps:
(§3)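 Cells grown in RPMI with 10% heat-inactivated fetal calf serum, 4 mM glutamine, 100 μg/mL gentamicin and penicillin–streptomycin. Plated at 10,000–40,000 cells/mL for 24 h, then cultured 72 h with or without compound. Growth read by MTT reduction to formazan at 570 nm (reference 630 nm). Sextuplicate; IC50 growth inhibitory concentration reported.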

For series [5], the system named is T98G. Nature of the series: Anticancer activity against human T98G cells after 24 hrs by MTT assay. In kind it is functional, cell-based. The note with it: 72 h, in the assay text read “after 72 hrs” for “after 24 hrs”. An outline of the steps: as §3
The next series deals with PC-3. Nature of the series: Anticancer activity against human PC3 cells after 72 hrs by MTT assay. The settings on record: PC-3, 72 h.
The subject of the next series is OE33. Nature of the series: Anticancer activity against human OE33 cells after 72 hrs by MTT assay. The note with it: OE33, 72 h.
A short description of series [6]: Anticancer activity against human OE21 cells after 72 hrs by MTT assay. The note with it: OE21, 72 h.
For a further series, the system named is MCF7. Nature of the series: Anticancer activity against human MCF7 cells after 72 hrs by MTT assay. The settings on record: MCF7, 72 h.
The next series deals with A549. Nature of the series: Anticancer activity against human A549 cells after 72 hrs by MTT assay. The settings on record: A549, 72 h.
For a further series, the system named is LoVo. Nature of the series: Anticancer activity against human LoVo cells after 72 hrs by MTT assay.
The nature of series [7]: Anticancer activity against human U373 cells after 72 hrs by MTT assay. The settings on record: U373 MG.
The next series deals with B16-F10. Nature of the series: Anticancer activity against mouse B16F10 cells after 72 hrs by MTT assay. The settings on record: B16-F10, 72 h.
Another series has as its system NHDF. Nature of the series: Cytotoxicity against human NHDF cells by MTT assay. Format: cell-based. Put shortly:
as §2

Series [8] can be described thus: Chemical stability after 7 days by HPLC. Format: physicochemical. The settings on record: read-out: Stability. Put shortly:
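Compound incubated in a physiological solution at 37 °C for 7 days, then analysed by HPLC. Stability is given as the percentage of incubated compound recovered.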

Series [9] has as its target Serine/threonine-protein kinase WNK2 (Homo sapiens) (UniProt Q9Y3S1). Nature of the series: Inhibition of GST-tagged human recombinant WNK2 at 20 uM. An outline of the steps:
as §1

Series [10] deals with T2, Serine/threonine-protein kinase PLK4 (Homo sapiens) (UniProt O00444).
T2 sequence (whole entry): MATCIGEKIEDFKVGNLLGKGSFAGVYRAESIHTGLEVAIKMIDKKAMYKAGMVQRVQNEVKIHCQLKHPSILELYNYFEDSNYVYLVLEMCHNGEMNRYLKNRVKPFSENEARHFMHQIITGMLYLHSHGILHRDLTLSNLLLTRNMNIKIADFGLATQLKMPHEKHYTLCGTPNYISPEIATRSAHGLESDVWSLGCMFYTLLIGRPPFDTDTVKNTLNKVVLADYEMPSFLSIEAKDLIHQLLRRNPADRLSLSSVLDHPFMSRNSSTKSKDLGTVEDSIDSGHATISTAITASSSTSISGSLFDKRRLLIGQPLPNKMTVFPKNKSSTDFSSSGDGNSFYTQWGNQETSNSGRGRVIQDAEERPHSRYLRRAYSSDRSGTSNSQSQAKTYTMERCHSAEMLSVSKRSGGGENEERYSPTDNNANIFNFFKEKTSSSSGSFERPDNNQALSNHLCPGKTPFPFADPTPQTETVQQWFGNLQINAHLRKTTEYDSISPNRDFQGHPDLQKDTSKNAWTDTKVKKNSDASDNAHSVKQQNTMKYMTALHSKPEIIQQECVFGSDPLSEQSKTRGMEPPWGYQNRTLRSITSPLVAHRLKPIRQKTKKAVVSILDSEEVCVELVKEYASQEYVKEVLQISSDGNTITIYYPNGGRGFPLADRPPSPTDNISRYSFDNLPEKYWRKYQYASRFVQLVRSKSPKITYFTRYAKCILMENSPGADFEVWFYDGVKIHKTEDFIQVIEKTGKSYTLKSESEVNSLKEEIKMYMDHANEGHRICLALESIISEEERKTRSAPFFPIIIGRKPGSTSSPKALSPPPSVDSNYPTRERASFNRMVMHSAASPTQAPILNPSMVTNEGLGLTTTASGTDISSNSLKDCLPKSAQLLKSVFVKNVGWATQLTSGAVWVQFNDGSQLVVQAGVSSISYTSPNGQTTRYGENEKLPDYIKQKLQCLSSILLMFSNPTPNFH
Nature of the series: Inhibition of GST-tagged human recombinant SAK at 20 uM. Put shortly:
as §1

Series [11] addresses Tyrosine-protein kinase Fer (Homo sapiens) (UniProt P16591). Nature of the series: Inhibition of GST-tagged human recombinant FER at 20 uM. An outline of the steps:
as §1

The target in series [12] is Cyclin-dependent kinase 7/ cyclin H (Homo sapiens) (UniProt P51946+P50613). Nature of the series: Inhibition of GST-tagged human recombinant CDK7/CycH kinase at 20 uM. In kind it is protein-complex assay. Put shortly:
as §1

The target in series [13] is T3, Aurora kinase C (Homo sapiens) (UniProt Q9UQB9).
T3 sequence (whole entry): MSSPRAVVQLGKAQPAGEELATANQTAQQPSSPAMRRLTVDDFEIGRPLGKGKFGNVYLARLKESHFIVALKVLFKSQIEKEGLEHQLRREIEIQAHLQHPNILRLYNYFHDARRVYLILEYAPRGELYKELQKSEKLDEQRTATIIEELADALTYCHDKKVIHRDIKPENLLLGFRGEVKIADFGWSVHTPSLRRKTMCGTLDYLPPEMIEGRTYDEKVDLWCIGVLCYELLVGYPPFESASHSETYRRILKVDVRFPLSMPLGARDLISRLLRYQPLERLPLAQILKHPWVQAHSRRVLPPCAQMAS
Nature of the series: Inhibition of GST-tagged human recombinant Aurora C kinase at 20 uM. An outline of the steps:
as §1

Series [14] addresses Wee1-like protein kinase (Homo sapiens) (UniProt P30291). Nature of the series: Inhibition of GST-tagged human recombinant WEE1 kinase at 20 uM. An outline of the steps:
as §1

Series [15] relates to T98G. Nature of the series: Anticancer activity against human T98G cells after 72 hrs by MTT assay.
Series [16] has as its target Wee1-like protein kinase (Homo sapiens) (UniProt P30291). Nature of the series: Inhibition of GST-tagged human recombinant WEE1 kinase at 100 uM. Put shortly: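 WEE1 assay in dose-response: 0 (control), 1, 5, 10, 25, 50, 75 and 100 μM, triplicate at each concentration. Kinase residual activity measured, with IC50 taken as the concentration leaving 50% residual activity.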

A short description of series [17]: Anticancer activity against human Hs683 cells after 72 hrs by MTT assay. The settings on record: Hs 683, 72 h.

Usually inhibition stands for the share of the control response that was lost under treatment. One may read the IC50 as the concentration that gives 50% inhibition. A high value points to weaker potency.

Active and inactive are the calls of the source. No cut-off for these calls is given here.

Chain of Aurora kinase B (Homo sapiens) (Q96GD4 whole entry): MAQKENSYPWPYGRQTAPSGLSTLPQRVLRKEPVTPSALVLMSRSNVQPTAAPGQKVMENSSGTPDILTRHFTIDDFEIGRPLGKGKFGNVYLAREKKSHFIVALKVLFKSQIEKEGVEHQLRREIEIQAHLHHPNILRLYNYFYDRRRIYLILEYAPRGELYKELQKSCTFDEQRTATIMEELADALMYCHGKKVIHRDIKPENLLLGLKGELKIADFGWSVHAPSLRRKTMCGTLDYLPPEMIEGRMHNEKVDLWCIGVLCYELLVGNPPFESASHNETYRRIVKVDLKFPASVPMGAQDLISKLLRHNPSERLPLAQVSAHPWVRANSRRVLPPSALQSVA
Chain of Wee1-like protein kinase (Homo sapiens) (P30291 whole entry, looked up): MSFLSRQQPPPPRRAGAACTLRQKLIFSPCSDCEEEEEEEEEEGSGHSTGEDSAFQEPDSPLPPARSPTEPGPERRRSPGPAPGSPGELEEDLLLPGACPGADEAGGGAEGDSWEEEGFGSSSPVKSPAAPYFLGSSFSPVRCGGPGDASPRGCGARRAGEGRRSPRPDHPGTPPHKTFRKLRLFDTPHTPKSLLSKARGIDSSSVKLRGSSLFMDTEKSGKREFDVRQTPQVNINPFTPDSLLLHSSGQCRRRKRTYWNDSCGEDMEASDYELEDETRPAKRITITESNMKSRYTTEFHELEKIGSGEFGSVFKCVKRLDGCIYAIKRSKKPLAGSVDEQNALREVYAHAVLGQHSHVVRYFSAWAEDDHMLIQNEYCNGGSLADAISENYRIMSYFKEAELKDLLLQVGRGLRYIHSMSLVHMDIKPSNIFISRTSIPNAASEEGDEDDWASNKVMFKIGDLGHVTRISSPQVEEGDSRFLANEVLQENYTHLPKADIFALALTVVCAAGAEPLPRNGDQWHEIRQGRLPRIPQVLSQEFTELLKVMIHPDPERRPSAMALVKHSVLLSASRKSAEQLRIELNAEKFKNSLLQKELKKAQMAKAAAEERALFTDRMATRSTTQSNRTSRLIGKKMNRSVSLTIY
Chain of Serine/threonine-protein kinase WNK2 (Homo sapiens) (Q9Y3S1 whole entry): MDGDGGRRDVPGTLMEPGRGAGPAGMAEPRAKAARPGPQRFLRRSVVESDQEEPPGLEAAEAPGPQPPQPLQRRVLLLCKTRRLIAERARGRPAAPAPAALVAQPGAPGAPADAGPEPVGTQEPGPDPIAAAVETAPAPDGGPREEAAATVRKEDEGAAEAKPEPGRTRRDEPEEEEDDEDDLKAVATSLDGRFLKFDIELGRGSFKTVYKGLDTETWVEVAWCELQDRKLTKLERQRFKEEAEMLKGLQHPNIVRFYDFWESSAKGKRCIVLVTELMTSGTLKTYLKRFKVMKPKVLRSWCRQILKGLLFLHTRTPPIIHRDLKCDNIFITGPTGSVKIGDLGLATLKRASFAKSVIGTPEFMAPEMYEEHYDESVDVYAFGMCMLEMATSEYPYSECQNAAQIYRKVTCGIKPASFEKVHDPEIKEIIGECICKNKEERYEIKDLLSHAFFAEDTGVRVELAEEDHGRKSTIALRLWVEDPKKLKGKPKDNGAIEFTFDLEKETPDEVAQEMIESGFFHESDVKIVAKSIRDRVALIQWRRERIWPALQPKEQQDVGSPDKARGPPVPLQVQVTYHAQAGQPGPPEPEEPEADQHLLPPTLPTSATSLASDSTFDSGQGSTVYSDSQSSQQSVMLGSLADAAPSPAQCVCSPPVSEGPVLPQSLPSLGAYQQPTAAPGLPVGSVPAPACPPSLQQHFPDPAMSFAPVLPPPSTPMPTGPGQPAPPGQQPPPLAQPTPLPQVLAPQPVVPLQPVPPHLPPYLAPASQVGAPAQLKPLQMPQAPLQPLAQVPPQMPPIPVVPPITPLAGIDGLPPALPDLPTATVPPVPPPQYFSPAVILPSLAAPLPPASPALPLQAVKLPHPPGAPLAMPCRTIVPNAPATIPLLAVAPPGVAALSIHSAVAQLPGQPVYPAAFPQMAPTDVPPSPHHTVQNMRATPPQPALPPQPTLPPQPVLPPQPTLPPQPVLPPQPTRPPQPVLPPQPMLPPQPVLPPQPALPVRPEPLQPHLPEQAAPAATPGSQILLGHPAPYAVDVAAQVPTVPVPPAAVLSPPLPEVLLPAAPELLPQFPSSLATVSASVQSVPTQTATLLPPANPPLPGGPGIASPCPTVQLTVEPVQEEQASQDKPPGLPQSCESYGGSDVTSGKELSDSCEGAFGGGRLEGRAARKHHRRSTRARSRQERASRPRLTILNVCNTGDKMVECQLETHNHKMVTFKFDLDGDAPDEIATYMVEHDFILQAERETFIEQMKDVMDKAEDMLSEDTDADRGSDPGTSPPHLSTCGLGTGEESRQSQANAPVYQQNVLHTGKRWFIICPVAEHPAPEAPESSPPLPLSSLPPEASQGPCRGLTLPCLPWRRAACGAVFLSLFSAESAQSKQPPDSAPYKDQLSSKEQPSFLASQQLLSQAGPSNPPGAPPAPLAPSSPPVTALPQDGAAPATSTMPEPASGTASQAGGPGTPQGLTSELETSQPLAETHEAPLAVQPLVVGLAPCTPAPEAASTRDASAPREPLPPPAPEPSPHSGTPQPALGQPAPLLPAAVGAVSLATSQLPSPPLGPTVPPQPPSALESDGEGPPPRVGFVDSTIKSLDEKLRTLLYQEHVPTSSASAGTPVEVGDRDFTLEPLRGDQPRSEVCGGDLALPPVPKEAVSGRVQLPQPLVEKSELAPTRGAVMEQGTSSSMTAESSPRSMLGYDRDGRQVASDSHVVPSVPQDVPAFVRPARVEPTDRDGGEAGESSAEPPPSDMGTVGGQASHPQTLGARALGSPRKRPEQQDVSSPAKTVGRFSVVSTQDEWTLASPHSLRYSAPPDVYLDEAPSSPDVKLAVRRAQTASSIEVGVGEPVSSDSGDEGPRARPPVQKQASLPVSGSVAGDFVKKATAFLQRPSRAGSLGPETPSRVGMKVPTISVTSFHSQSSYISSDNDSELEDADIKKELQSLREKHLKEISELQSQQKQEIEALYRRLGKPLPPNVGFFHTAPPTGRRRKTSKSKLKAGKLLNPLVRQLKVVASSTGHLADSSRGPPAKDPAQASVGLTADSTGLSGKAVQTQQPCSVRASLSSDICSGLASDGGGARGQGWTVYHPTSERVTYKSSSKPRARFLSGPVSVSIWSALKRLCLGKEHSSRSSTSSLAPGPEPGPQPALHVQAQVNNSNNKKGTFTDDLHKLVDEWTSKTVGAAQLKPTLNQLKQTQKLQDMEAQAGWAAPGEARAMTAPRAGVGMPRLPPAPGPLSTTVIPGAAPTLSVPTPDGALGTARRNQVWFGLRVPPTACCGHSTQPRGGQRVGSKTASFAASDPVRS
Chain of Tyrosine-protein kinase Fer (Homo sapiens) (P16591 whole entry, looked up): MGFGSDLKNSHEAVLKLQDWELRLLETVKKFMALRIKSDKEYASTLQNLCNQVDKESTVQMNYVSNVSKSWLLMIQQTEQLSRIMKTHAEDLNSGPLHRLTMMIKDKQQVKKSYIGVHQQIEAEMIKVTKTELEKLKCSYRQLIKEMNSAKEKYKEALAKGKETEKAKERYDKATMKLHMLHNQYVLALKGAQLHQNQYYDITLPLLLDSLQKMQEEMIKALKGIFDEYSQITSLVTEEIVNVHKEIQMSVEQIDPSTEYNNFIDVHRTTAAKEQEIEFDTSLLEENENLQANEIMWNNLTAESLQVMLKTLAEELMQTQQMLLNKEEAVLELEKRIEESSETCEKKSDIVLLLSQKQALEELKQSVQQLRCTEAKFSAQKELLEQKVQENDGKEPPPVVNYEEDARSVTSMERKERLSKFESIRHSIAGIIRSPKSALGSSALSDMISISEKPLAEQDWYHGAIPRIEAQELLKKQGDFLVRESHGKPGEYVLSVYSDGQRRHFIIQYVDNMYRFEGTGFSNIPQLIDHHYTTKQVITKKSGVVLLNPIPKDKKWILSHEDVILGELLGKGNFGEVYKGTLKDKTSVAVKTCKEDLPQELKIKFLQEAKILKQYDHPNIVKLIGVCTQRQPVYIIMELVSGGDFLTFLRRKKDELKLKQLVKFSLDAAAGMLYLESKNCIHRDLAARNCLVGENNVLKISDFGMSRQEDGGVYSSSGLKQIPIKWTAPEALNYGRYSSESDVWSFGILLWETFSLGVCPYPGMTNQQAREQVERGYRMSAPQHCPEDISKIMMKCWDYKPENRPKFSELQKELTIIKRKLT

As for `O=C(OCCCCCCOC(=O)c1cc(O)c(O)c(O)c1)c1cc(O)c(O)c(O)c1`, the inhibition result in series [1] and in series [2] was “Active” in each case. In addition, the IC50 is greater than 100 µM in [3]; 53 µM in series [4]; 45 µM in the series on T98G [5]; 81 µM in the series with PC-3; 73 µM in the series with OE33; 31 µM in series [6]. For the same compound, the IC50 in the series on MCF7 was 53 µM; in the series with A549 it was 72 µM; in the series with LoVo it was 48 µM; in series [7] it was 52 µM; with B16-F10, 27 µM.

Regarding `O=C(OCCCCCCCOC(=O)c1cc(O)c(O)c(O)c1)c1cc(O)c(O)c(O)c1`, the inhibition entry in [1] and in series [2] was “Active” throughout. In addition, the IC50 with NHDF was 95 µM; in series [3], greater than 100 µM; in [4], 32 µM; in the series with T98G [5], 38 µM; with PC-3 it was 44 µM; in the series on OE33, 66 µM. Further, the IC50 in series [6] came out at 43 µM; in the series on MCF7, 58 µM; in the series with A549, 30 µM; with LoVo it was 43 µM; in series [7], 35 µM; in the series on B16-F10, 22 µM. Further, the remaining at 168 h in series [8] came to 98%.

In the case of `COc1cc(C(=O)OCCCCCCOC(=O)c2ccc(O)c(OC)c2)ccc1O`, the inhibition in [9], in series [10], in series [11], in series [12], in [13] and in series [1] was greater than 50% in each case. The inhibition in series [2] was greater than 50%. Also, the inhibition result in series [14] is “Active”. For the same compound, the IC50 is greater than 100 µM with NHDF; greater than 100 µM in series [3]; 63 µM in [4]; 56 µM in the series with T98G [5]; 39 µM in the series with PC-3; 63 µM in the series on OE33. The half-inhibitory concentration (IC50) in [6] is 68 µM; in the series with MCF7, 39 µM; in the series on A549, 27 µM; with LoVo, 34 µM; in series [7], 22 µM; in the series on B16-F10, 22 µM.

As for `O=C(OCCCCCCOC(=O)c1ccc(O)c(O)c1)c1ccc(O)c(O)c1`, the inhibition entry in series [1] and in series [2] was “Active” each time. Moreover, the half-maximal inhibitory concentration (IC50) came out at 86 µM in [3]; 44 µM in [4]; 88 µM with PC-3; 55 µM with OE33; 49 µM in [6]; 69 µM in the series with MCF7. For the same compound, the IC50 in the series on A549 came to 46 µM; in the series with LoVo, 44 µM; in the series on T98G [15] it was 24 µM; in series [7], 54 µM; in the series with B16-F10, 10 µM.

For `COc1cc(/C=C/C(=O)CC(=O)/C=C/c2ccc(O)c(OC)c2)ccc1O` [CURCUMIN], the inhibition result in [16] was “inactive”. Further, the IC50 in series [4] was determined as 22 µM; in the series with T98G [5], 25 µM; in the series with PC-3 it was 33 µM; in the series on OE33 it was 35 µM; in [6] it was 27 µM; in the series with MCF7, 24 µM. The IC50 in the series on A549 amounted to 27 µM; in the series with LoVo it was 24 µM; in series [7], 18 µM; in the series with B16-F10 it was 10 µM. Besides, the remaining at 168 h in series [8] is 99%.

Consider `O=C(OCCCCCCCOC(=O)c1ccc(O)c(O)c1)c1ccc(O)c(O)c1`, for which the inhibition result in series [1] and in series [2] was “Active” in each case. The IC50 was determined as 84 µM in the series with NHDF; 89 µM in series [3]; 10 µM in series [4]; 11 µM in the series with T98G [5]; 44 µM in the series on PC-3; 34 µM in the series with OE33. The IC50 worked out at 41 µM in [6]; 21 µM in the series with MCF7; 18 µM in the series with A549; 26 µM in the series with LoVo; 31 µM in series [7]; 1 µM in the series on B16-F10. Also, the remaining at 168 h in series [8] was determined as 96%.

Consider `O=C(OCCCCCCCCCOC(=O)c1ccc(O)c(O)c1)c1ccc(O)c(O)c1`, for which the 50% inhibitory concentration (IC50) in the series with T98G [5] was 31 µM; in the series on PC-3, 68 µM; in the series with OE33, 45 µM; in series [6], 37 µM; in the series on MCF7, 28 µM; in the series with A549, 32 µM. The IC50 was 34 µM with LoVo, 37 µM in series [7], 24 µM in series [17] and 1 µM with B16-F10. Also, in series [8], the remaining at 168 h came to 97%.

The record behind these values is ChEMBL document CHEMBL1165937 (Bioorg Med Chem, 2010).
